Paper PMC3288537 (ACS Chemical Biology, 2011)

Assays:
PTP-SL = molecular target: T1, PTP-SL (Homo sapiens, UniProt Q15256); test: Dose-response OMFP phosphatase assay, PTP-SL; type: biochemical; settings: read-out: IC50 PTP-SL; OMFP substrate
T1 sequence (Q15256 22-657): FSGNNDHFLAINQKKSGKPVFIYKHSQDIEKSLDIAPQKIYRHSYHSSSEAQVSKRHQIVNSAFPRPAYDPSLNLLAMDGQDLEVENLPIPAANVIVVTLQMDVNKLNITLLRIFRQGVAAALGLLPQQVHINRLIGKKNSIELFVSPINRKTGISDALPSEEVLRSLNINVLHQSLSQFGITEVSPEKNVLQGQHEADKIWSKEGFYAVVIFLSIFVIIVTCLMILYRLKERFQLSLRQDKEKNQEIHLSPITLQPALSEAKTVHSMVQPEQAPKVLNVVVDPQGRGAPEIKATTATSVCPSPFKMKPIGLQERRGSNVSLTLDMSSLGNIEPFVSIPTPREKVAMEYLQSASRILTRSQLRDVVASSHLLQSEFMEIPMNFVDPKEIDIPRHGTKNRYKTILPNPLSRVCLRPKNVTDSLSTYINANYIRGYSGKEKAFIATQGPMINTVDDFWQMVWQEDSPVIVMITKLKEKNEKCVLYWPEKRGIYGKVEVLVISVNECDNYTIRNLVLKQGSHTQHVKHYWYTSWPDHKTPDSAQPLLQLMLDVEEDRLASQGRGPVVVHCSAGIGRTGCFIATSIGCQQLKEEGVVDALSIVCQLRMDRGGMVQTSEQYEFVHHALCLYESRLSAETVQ

HePTP H237A mutant = molecular target: T2, HePTP H237A mutant (Homo sapiens, UniProt P35236, H258A); test: Dose-response OMFP phosphatase assay, HePTP H237A mutant; type: biochemical; settings: read-out: IC50 HePTP H237A
T2 sequence (P35236 22-360 H258A limits assumed): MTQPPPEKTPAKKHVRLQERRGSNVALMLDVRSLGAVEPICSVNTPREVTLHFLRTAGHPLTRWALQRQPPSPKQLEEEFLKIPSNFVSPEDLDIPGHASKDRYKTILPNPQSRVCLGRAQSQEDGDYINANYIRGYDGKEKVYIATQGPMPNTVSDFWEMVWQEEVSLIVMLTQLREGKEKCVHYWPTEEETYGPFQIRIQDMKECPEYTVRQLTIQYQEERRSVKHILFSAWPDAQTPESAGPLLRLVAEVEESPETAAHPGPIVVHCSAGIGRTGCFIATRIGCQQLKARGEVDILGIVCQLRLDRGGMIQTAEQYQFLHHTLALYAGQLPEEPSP

TCPTP = molecular target: T3, TCPTP (Homo sapiens, UniProt P17706); test: Dose-response OMFP phosphatase assay, TCPTP; type: biochemical; settings: read-out: IC50 TCPTP; OMFP substrate
T3 sequence (P17706 1-415): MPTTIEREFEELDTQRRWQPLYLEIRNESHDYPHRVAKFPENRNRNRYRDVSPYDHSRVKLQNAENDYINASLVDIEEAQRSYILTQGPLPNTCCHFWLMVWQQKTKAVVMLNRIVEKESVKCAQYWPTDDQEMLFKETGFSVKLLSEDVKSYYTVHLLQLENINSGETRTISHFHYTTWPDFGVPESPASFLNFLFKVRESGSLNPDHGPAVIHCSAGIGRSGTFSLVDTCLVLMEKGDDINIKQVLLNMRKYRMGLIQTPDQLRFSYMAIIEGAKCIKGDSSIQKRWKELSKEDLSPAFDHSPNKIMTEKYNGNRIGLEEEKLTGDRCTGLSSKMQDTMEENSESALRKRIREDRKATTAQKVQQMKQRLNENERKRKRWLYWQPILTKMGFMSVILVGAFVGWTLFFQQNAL
How it was run: (§1)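 Ten-point 2-fold dilution series of test compound prepared in DMSO. Fluorescence (ex 485/em 528 nm) read in kinetic mode over 10 min; progress-curve slopes taken as activity. IC50 by nonlinear regression (sigmoidal, variable slope).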

Tissue concentration = type: in vivo, C57B6 mice; settings: mice
CD45 = molecular target: T4, CD45 (Homo sapiens, UniProt P08575); test: Dose-response OMFP phosphatase assay, CD45; type: biochemical; settings: read-out: IC50 CD45; OMFP substrate
T4 sequence (P08575 26-1306): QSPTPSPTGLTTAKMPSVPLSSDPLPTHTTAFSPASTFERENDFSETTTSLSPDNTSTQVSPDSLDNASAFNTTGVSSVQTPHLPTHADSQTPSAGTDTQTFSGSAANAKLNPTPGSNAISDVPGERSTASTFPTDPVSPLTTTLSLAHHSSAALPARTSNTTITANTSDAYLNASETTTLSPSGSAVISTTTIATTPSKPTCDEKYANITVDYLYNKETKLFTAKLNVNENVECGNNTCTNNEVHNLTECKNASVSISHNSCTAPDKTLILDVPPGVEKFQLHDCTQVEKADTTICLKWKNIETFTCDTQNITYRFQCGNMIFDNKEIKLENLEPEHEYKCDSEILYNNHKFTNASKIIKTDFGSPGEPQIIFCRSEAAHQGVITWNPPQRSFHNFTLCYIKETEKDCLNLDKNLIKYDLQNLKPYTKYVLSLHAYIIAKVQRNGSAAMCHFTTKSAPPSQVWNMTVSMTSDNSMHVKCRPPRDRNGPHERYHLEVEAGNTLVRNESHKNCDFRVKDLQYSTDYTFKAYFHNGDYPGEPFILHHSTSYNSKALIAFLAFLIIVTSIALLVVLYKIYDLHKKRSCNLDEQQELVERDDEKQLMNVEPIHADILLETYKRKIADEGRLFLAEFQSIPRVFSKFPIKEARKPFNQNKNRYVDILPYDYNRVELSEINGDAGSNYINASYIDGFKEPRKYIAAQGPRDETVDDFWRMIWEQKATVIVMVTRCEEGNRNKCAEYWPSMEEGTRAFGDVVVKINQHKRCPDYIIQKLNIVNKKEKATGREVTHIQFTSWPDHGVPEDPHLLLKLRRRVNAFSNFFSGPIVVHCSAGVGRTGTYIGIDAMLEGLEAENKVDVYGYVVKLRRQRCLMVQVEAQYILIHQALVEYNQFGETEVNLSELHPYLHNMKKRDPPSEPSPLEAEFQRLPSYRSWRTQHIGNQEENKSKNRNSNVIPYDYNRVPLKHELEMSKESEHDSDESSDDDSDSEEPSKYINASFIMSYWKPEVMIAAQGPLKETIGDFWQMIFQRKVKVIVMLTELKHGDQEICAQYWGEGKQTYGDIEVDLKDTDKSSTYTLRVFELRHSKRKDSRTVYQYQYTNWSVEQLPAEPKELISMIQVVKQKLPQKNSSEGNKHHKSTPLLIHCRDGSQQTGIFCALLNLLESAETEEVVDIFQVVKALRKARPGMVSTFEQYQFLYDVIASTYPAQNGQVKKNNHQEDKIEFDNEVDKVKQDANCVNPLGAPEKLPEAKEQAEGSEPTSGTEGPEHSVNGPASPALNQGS
How it was run: as §1

Structure (SMILES): O=C(O)c1ccccc1-c1ccc(/C=c2\sc3nc4cc(Br)cnc4n3c2=O)o1 [Compound 1]
- IC50 (PTP-SL): 1100 nM
- IC50 (HePTP H237A mutant): 2800 nM
- IC50 (TCPTP): 1000 nM
- blood-brain-barrier crossing (Tissue concentration; i.p.): does not appear to cross the BBB
- concentration in the spleen tissue (Tissue concentration; i.p.): < 0.5 µM
- compound in cerebellum (Tissue concentration; i.p. 3 or 5 mg/kg, 3 h): could not be detected
- compound in brain tissue (Tissue concentration; i.p. 3 or 5 mg/kg, 3 h, detection limit ~1 nM): could not be detected
- concentration in splenocytes (Tissue concentration; i.p., 6 h after injection): 0.265 ± 0.119 µM
- IC50 (CD45): 3.1 µM
